Key:
Liver microsome [1] = experiment: Drug metabolism in human liver microsomes treated with 50 uM atazanavir by LC-MS/MS analysis; format: ADME
Outline: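 Human liver microsomes (0.5 g protein/l) were incubated in PBS pH 7.4 with 50 μM substrate, in duplicate. After 5 min preincubation at 37°C, 1.0 mM NADPH (final) was added and the reaction ran 30 min with shaking; incubations without NADPH served as controls. Reactions were quenched with equal-volume acetonitrile, centrifuged and analyzed by UPLC-TOFMS.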

Cytochrome P450 3A4 [2] = biological target: T1, Cytochrome P450 3A4 (Homo sapiens, UniProt P08684); experiment: Drug metabolism assessed as human CYP3A4-mediated formation at 50 uM by UPLC-TOFMS system; format: ADME; settings: recombinant enzyme
T1 sequence (P08684 whole entry): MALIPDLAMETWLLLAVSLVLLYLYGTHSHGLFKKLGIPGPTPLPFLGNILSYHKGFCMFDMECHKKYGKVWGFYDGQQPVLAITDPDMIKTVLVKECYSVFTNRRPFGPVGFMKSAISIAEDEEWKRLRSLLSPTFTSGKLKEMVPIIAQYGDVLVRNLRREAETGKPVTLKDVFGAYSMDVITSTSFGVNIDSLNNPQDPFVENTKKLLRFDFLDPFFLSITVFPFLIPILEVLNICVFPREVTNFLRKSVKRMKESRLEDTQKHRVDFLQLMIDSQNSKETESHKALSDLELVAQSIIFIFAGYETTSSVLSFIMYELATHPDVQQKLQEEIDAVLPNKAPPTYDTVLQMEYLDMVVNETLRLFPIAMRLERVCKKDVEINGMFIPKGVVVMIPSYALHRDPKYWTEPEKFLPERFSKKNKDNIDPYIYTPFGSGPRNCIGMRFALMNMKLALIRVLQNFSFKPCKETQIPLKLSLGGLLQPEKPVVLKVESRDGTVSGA
Outline: (§1)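 Each cDNA-expressed human P450 (CYP1A2, 2A6, 2B6, 2C8, 2C9, 2C19, 2D6, 2E1, 3A4; 2 pmol), plus a control, was incubated in PBS pH 7.4 with 50 μM substrate. After 5 min preincubation at 37°C, 1.0 mM NADPH (final) was added and the reaction ran 30 min with shaking. Ketoconazole (10 μM) was co-incubated as a CYP3A inhibitor, and NADPH-free incubations served as controls. Reactions were quenched with acetonitrile, centrifuged and analyzed by UPLC-TOFMS.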

Cytochrome P450 2D6 = Cytochrome P450 2D6 (Homo sapiens, UniProt P10635); experiment: Drug level assessed as human CYP2D6-mediated compound formation treated with atazanavir at 50 uM by UPLC-TOFMS system; format: ADME; settings: recombinant enzyme; outline: as §1
Cytochrome P450 2D6, sequence (P10635 whole entry): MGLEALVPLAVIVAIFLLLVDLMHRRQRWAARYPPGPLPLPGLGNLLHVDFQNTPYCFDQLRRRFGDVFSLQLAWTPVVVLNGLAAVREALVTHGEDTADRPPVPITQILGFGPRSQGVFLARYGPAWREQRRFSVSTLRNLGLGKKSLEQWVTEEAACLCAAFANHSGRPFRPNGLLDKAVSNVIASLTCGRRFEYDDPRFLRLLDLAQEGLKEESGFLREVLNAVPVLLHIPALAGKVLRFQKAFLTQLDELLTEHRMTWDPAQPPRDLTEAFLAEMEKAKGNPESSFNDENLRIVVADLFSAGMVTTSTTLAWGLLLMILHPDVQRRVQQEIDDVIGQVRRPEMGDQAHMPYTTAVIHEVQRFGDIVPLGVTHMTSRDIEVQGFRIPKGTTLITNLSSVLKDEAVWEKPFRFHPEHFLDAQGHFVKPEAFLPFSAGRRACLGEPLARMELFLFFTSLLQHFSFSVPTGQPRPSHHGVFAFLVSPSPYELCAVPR

[3] = Drug level in wild type mouse feces treated with 50 mg/kg, po atazanavir by LC-MS/MS analysis; format: ADME, organism-based; parameters: dose 50 mg/kg, dosed compound name Azazanavir, route oral; settings: in vivo
Outline: (§2)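 Wild-type mice (n = 4) got a single oral 50 mg/kg dose and were housed individually in metabolic cages for 18 h, with urine and feces collected. Urine was diluted 1:4 in 50% acetonitrile and centrifuged. Feces were homogenized in water (1 mg/10 μl), mixed 1:1 with acetonitrile and centrifuged twice. Supernatants were analyzed by UPLC-TOFMS, with accurate mass (<10 ppm error) and MS/MS for identification.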

[4] = Drug level in wild type mouse urine treated with 50 mg/kg, po atazanavir by LC-MS/MS analysis; format: ADME, organism-based; parameters: dose 50 mg/kg, dosed compound name Azazanavir, route oral; settings: in vivo; outline: as §2
Liver microsome [5] = experiment: Drug metabolism in human liver microsomes assessed as ((S)-1-{(1S,2S)-1-Benzyl-2-hydroxy-3-[N'-((S)-2-methoxycarbonylamino-3,3-dimethyl-butyryl)-N-(4-pyridin-2-yl-benzyl)-hydrazino]-propylcarbamoyl}-3-hydroxy-2,2-dimethyl-propyl)-carbamic acid methyl ester formation at 50 uM by LC-MS/MS analysis; settings: in vitro
Cytochrome P450 3A4 [6] = biological target: T1, Cytochrome P450 3A4; experiment: Drug level assessed as human CYP3A4-mediated (S)-methyl 3,3-dimethyl-1-oxo-1-(2-(4-(pyridin-2-yl)benzyl)hydrazinyl)butan-2-ylcarbamate formation treated with 50 uM atazanavir by UPLC-TOFMS system; format: ADME; settings: recombinant enzyme; outline: as §1
Liver microsome [7] = experiment: Drug metabolism in human liver microsomes assessed as (S)-methyl 3,3-dimethyl-1-oxo-1-(2-(4-(pyridin-2-yl)benzyl)hydrazinyl)butan-2-ylcarbamate formation at 50 uM by LC-MS/MS analysis; settings: in vitro
[8] = Drug excretion in wildtype mouse feces assessed as ((S)-1-{(1S,2S)-1-Benzyl-2-hydroxy-3-[N'-((S)-2-methoxycarbonylamino-3,3-dimethyl-butyryl)-hydrazino propylcarbamoyl}-2,2-dimethyl-propyl)-carbamic acid methyl ester formation at 50 mg/kg, po by LC-MS/MS analysis; format: ADME, organism-based; parameters: dose 50 mg/kg, dosed compound name Azazanavir, route oral; settings: in vivo; outline: as §2
[9] = (§3) Drug excretion in wildtype mouse urine assessed as ((S)-1-{(1S,2S)-1-Benzyl-2-hydroxy-3-[N'-((S)-2-methoxycarbonylamino-3,3-dimethyl-butyryl)-N-(4-pyridin-2-yl-benzyl)-hydrazino]-propylcarbamoyl}-3-hydroxy-2-hydroxymethyl-2-methyl-propyl)-carbamic acid methyl ester formation at 50 mg/kg, po by LC-MS/MS analysis; format: ADME, organism-based; parameters: dose 50 mg/kg, dosed compound name Azazanavir, route oral; settings: in vivo; outline: as §2
[10] = Drug excretion in wild type mouse urine assessed as methyl (S)-1-((2S,3S)-4-(2-((S)-2-amino-3,3-dimethylbutanoyl)-1-(4-(pyridin-2-yl)benzyl)hydrazinyl)-3-hydroxy-1-phenylbutan-2-ylamino)-3,3-dimethyl-1-oxobutan-2-ylcarbamate formation at 50 mg/kg, po by LC-MS/MS analysis; format: ADME, organism-based; parameters: dose 50 mg/kg, dosed compound name Azazanavir, route oral; settings: in vivo; outline: as §2
Liver microsome [11] = experiment: Drug metabolism in human liver microsomes assessed as ((S)-1-{(1S,2S)-1-Benzyl-2-hydroxy-3-[N'-((S)-2-methoxycarbonylamino-3,3-dimethyl-butyryl)-hydrazino]-propylcarbamoyl}-2,2-dimethyl-propyl)-carbamic acid methyl ester formation at 50 uM by LC-MS/MS analysis; settings: in vitro
Liver microsome [12] = experiment: Drug metabolism in human liver microsomes assessed as methyl (S)-1-(2-((2S,3S)-3-((S)-2-amino-3,3-dimethylbutanamido)-2-hydroxy-4-phenylbutyl)-2-(4-(pyridin-2-yl)benzyl)hydrazinyl)-3,3-dimethyl-1-oxobutan-2-ylcarbamate formation at 50 uM by LC-MS/MS analysis; settings: in vitro
[13] = Drug excretion in wild type mouse assessed as (S)-methyl 3,3-dimethyl-1-oxo-1-(2-(4-(pyridin-2-yl)benzyl)hydrazinyl)butan-2-ylcarbamate formation at 50 mg/kg, po by LC-MS/MS analysis; format: ADME, organism-based; parameters: dose 50 mg/kg, dosed compound name Azazanavir, route oral; settings: in vivo; outline: as §2
[14] = Drug excretion in wildtype mouse urine assessed as ((S)-1-{(1S,2S)-1-Benzyl-2-hydroxy-3-[N'-((S)-2-methoxycarbonylamino-3,3-dimethyl-butyryl)-N-(4-pyridin-2-yl-benzyl)-hydrazino]-propylcarbamoyl}-3-hydroxy-2,2-dimethyl-propyl)-carbamic acid methyl ester formation at 50 mg/kg, po by LC-MS/MS analysis; format: ADME, organism-based; parameters: dose 50 mg/kg, dosed compound name Azazanavir, route oral; settings: in vivo; outline: as §2
[15] = as §3, with “feces” for “urine”; format: ADME, organism-based; parameters: dose 50 mg/kg, dosed compound name Azazanavir, route oral; settings: in vivo; outline: as §2
[16] = Drug excretion in wild type mouse urine assessed as (S)-methyl 3,3-dimethyl-1-oxo-1-(2-(4-(pyridin-2-yl)benzyl)hydrazinyl)butan-2-ylcarbamate formation at 50 mg/kg, po by LC-MS/MS analysis; format: ADME, organism-based; parameters: dose 50 mg/kg, dosed compound name Azazanavir, route oral; settings: in vivo; outline: as §2
Liver microsome [17] = experiment: Drug metabolism in human liver microsomes assessed as methyl (S)-1-((2S,3S)-4-(2-((S)-2-amino-3,3-dimethylbutanoyl)-1-(4-(pyridin-2-yl)benzyl)hydrazinyl)-3-hydroxy-1-phenylbutan-2-ylamino)-3,3-dimethyl-1-oxobutan-2-ylcarbamate formation by LC-MS/MS analysis
[18] = Drug excretion in wild type mouse feces assessed as methyl (S)-1-((2S,3S)-4-(2-((S)-2-amino-3,3-dimethylbutanoyl)-1-(4-(pyridin-2-yl)benzyl)hydrazinyl)-3-hydroxy-1-phenylbutan-2-ylamino)-3,3-dimethyl-1-oxobutan-2-ylcarbamate formation at 50 mg/kg, po by LC-MS/MS analysis; format: ADME, organism-based; parameters: dose 50 mg/kg, dosed compound name Azazanavir, route oral; settings: in vivo; outline: as §2
[19] = Drug excretion in wildtype mouse feces assessed as ((S)-1-{(1S,2S)-1-Benzyl-2-hydroxy-3-[N'-((S)-2-methoxycarbonylamino-3,3-dimethyl-butyryl)-N-(4-pyridin-2-yl-benzyl)-hydrazino]-propylcarbamoyl}-3-hydroxy-2,2-dimethyl-propyl)-carbamic acid methyl ester formation at 50 mg/kg, po by LC-MS/MS analysis; format: ADME, organism-based; parameters: dose 50 mg/kg, dosed compound name Azazanavir, route oral; settings: in vivo; outline: as §2
[20] = Drug excretion in wildtype mouse urine assessed as ((S)-1-{(1S,2S)-1-Benzyl-2-hydroxy-3-[N'-((S)-2-methoxycarbonylamino-3,3-dimethyl-butyryl)-hydrazino propylcarbamoyl}-2,2-dimethyl-propyl)-carbamic acid methyl ester formation at 50 mg/kg, po by LC-MS/MS analysis; format: ADME, organism-based; parameters: dose 50 mg/kg, dosed compound name Azazanavir, route oral; settings: in vivo; outline: as §2
[21] = Drug excretion in wildtype mouse urine assessed as {(S)-3-Hydroxy-1-[N'-[(2S,3S)-2-hydroxy-3-((S)-4-hydroxy-2-methoxycarbonylamino-3,3-dimethyl-butyrylamino)-4-phenyl-butyl]-N'-(4-pyridin-2-yl-benzyl)-hydrazinocarbonyl]-2,2-dimethyl-propyl}-carbamic acid methyl ester formation at 50 mg/kg, po by LC-MS/MS analysis; format: ADME, organism-based; parameters: dose 50 mg/kg, dosed compound name Azazanavir, route oral; settings: in vivo; outline: as §2
[22] = Drug excretion in wild type mouse feces assessed as methyl (S)-1-(2-((2S,3S)-3-((S)-2-amino-3,3-dimethylbutanamido)-2-hydroxy-4-phenylbutyl)-2-(4-(pyridin-2-yl)benzyl)hydrazinyl)-3,3-dimethyl-1-oxobutan-2-ylcarbamate formation at 50 mg/kg, po by LC-MS/MS analysis; format: ADME, organism-based; parameters: dose 50 mg/kg, dosed compound name Azazanavir, route oral; settings: in vivo; outline: as §2
[23] = Drug excretion in wild type mouse urine assessed as methyl (S)-1-(2-((2S,3S)-3-((S)-2-amino-3,3-dimethylbutanamido)-2-hydroxy-4-phenylbutyl)-2-(4-(pyridin-2-yl)benzyl)hydrazinyl)-3,3-dimethyl-1-oxobutan-2-ylcarbamate formation at 50 mg/kg, po by LC-MS/MS analysis; format: ADME, organism-based; parameters: dose 50 mg/kg, dosed compound name Azazanavir, route oral; settings: in vivo; outline: as §2
[24] = Drug excretion in wildtype mouse feces assessed as {(S)-3-Hydroxy-1-[N'-[(2S,3S)-2-hydroxy-3-((S)-4-hydroxy-2-methoxycarbonylamino-3,3-dimethyl-butyrylamino)-4-phenyl-butyl]-N'-(4-pyridin-2-yl-benzyl)-hydrazinocarbonyl]-2,2-dimethyl-propyl}-carbamic acid methyl ester formation at 50 mg/kg, po by LC-MS/MS analysis; format: ADME, organism-based; parameters: dose 50 mg/kg, dosed compound name Azazanavir, route oral; settings: in vivo; outline: as §2
Liver microsome [25] = experiment: Drug metabolism in human liver microsomes assessed as ((S)-1-{(1S,2S)-1-Benzyl-2-hydroxy-3-[N'-((S)-2-methoxycarbonylamino-3,3-dimethyl-butyryl)-N-(4-pyridin-2-yl-benzyl)-hydrazino]-propylcarbamoyl}-3-hydroxy-2-hydroxymethyl-2-methyl-propyl)-carbamic acid methyl ester formation at 50 uM by LC-MS/MS analysis; settings: in vitro

Measured: Compound recovery

COC(=O)N[C@H](C(=O)NNC[C@H](O)[C@H](Cc1ccccc1)NC(=O)[C@@H](NC(=O)OC)C(C)(C)C)C(C)(C)C
metabolite_detected: Liver microsome [1] | Cytochrome P450 3A4 [2] | Cytochrome P450 2D6 | [3] | [4]

COC(=O)N[C@H](C(=O)N[C@@H](Cc1ccccc1)[C@@H](O)CN(Cc1ccc(-c2ccccn2)cc1)NC(=O)[C@@H](N)C(C)(C)C)C(C)(C)C
metabolite_detected: Liver microsome [1] | [3] | [4]

COC(=O)N[C@H](C(=O)N[C@@H](Cc1ccccc1)[C@@H](O)CN(Cc1ccc(-c2ccccn2)cc1)NC(=O)[C@@H](NC(=O)OC)C(C)(C)CO)C(C)(C)CO
metabolite_detected: [3] | [4]

COC(=O)N[C@H](C(=O)NN(Cc1ccc(-c2ccccn2)cc1)C[C@H](O)[C@H](Cc1ccccc1)NC(=O)[C@@H](NC(=O)OC)C(C)(CO)CO)C(C)(C)C
metabolite_detected: Liver microsome [1] | [3] | [4]

COC(=O)N[C@H](C(=O)NN(Cc1ccc(-c2ccccn2)cc1)C[C@H](O)[C@H](Cc1ccccc1)NC(=O)[C@@H](NC(=O)OC)C(C)(C)CO)C(C)(C)C
metabolite_detected: Liver microsome [1] | [3] | [4]

COC(=O)N[C@H](C(=O)N[C@@H](Cc1ccccc1)[C@@H](O)CN(Cc1ccc(-c2ccccn2)cc1)NC(=O)[C@@H](NC(=O)OC)C(C)(C)C)C(C)(C)C [ATAZANAVIR]
not listed: Liver microsome [1] | Cytochrome P450 3A4 [2] | Cytochrome P450 2D6 | [3] | [4]
metabolite_detected: all other assays above

COC(=O)N[C@H](C(=O)N[C@@H](Cc1ccccc1)[C@@H](O)C=O)C(C)(C)C
metabolite_detected: [3]

COC(=O)N[C@H](C(=O)NNCc1ccc(-c2ccccn2)cc1)C(C)(C)C
metabolite_detected: Liver microsome [1] | [3] | [4]

COC(=O)N[C@H](C(=O)N[C@@H](Cc1ccccc1)[C@@H](O)CNN)C(C)(C)C
metabolite_detected: Liver microsome [1] | [3] | [4]

COC(=O)N[C@H](C(=O)NN(Cc1ccc(-c2ccccn2)cc1)C[C@H](O)[C@H](Cc1ccccc1)NC(=O)[C@@H](N)C(C)(C)C)C(C)(C)C
metabolite_detected: Liver microsome [1] | [3] | [4]

Reference: ChEMBL document CHEMBL3525995, “CYP3A-mediated generation of aldehyde and hydrazine in atazanavir metabolism” (Drug Metab Dispos, 2011)
